The test system of assay [1] is P388. The experiment in a line: Cytotoxic activity against murine lymphocytic leukemia P388 concentration of agent required to reduce cell viability by 50%. Particulars: Mus musculus. The assay is classed as functional, cell-based. The essentials: (§1)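 Modified MTT assay. Cells seeded per well with graded drug: CHO 2.5 × 10^3, B16 5 × 10^3, P388 and LLC 10^4, HL-60 and LoVo 5 × 10^4. After 68 h, MTT (2.5 mg/mL) added for 4 h at 37 °C. Formazan dissolved in DMSO and A550 read. Inhibition taken as fractional A550 decrease vs control. IC50/IC90 from Chou's median-effect equation.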

Assay [2] in a line: Ratio of cytotoxicity of compound towards bone marrow sample and to that of HL-60 was determined as IC50BM/IC50HL. The assay is classed as functional. The essentials: (§2)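 Second-stage assay on HL-60 (5 × 10^4/well) and soybean-agglutinin-negative mononuclear marrow cells (5 × 10^5/well) from six healthy donors. Four wells per concentration, 48 h at 37 °C, then [125I]iododeoxyuridine plus fluorodeoxyuridine for 18 h. Inhibition from fractional uptake decrease; IC50/IC90 by median-effect equation. Ranges are antilog(mean log ± 2SD); ratios use mean antilogs.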

The test system of assay [3] is P388. In words: In vivo antitumor activity against Murine P388 Leukemia at 60 mg/kg dose;(Median survival time of treated mice)/(median survival time of controls) x100. It is filed as functional, Mus musculus. The essentials:
(§3)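 Female BD2F1 mice (8 weeks, 20-22 g), eight per group, given 10^5 P388 cells ip on day 0. From 24 h later, drug was given ip once daily for 9 days as a micronized suspension in 0.5% carboxymethylcellulose. Deaths were recorded daily over a 33-day study. %T/C = median survival time of treated / median survival time of controls × 100; >125 taken as significant.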

The test system of assay [4] is HL-60. In words: Cytotoxic activity against human promyelocytic leukemia HL-60 concentration of agent required to reduce cell viability by 90%. It is filed as functional. The method, boiled down: as §1
For assay [5], the system named is B16. In words: Cytotoxic activity against solid tumor, B16 (murine melanoma) concentration of agent required to reduce cell viability by 90%. It is filed as functional. Particulars: Mus musculus. The method, boiled down: as §1
In assay [6] the test system is CHO. In words: Cytotoxic activity against solid tumor, CHO (Chinese hamster ovaric carcinoma) concentration of agent required to reduce cell viability by 90%. To be noted: Cricetulus griseus. It is filed as functional. The method, boiled down: as §1
Assay [7] deals with Lewis lung carcinoma cell line. In words: Cytotoxic activity against solid tumor LLC(Lewis lung carcinoma), concentration of agent required to reduce cell viability by 90%. The assay is classed as functional. Particulars: Mus musculus. The method, boiled down: as §1
The nature of assay [8]: Ratio of cytotoxicity of compound towards bone marrow sample and to that of HL-60 was determined as IC50BM/IC90HL. The assay is classed as functional. The method, boiled down:
as §2

Assay [9] deals with HL-60. The experiment in a line: (§4) Relative cytotoxicity against human promyelocytic leukemia(HL-60) cells. It is filed as functional, cell-based. The method, boiled down:
as §2

Assay [10] in a line: Ratio of cytotoxicity of compound towards bone marrow sample and to that of HL-60 was determined as IC90BM/IC90HL. It is filed as functional. The essentials: as §2
The species entered for assay [11] is Homo sapiens. In words: Relative cytotoxicity against human bone marrow samples. It is filed as functional. The method, boiled down:
as §2

Assay [12] deals with CHO. The experiment in a line: Cytotoxic activity against solid tumor, CHO (Chinese hamster ovaric carcinoma) concentration of agent required to reduce cell viability by 50%. To be noted: Cricetulus griseus. It is filed as functional, cell-based. The method, boiled down:
as §1

The test system of assay [13] is Lewis lung carcinoma cell line. The experiment in a line: Cytotoxic activity against solid tumor LLC(Lewis lung carcinoma), concentration of agent required to reduce cell viability by 50%. It is filed as functional, cell-based. Particulars: Mus musculus. The method, boiled down: as §1
Assay [14] relates to B16. The experiment in a line: Cytotoxic activity against solid tumor, B16 (murine melanoma) concentration of agent required to reduce cell viability by 50%. It is filed as functional, cell-based. To be noted: Mus musculus. The method, boiled down:
as §1

The test system of assay [15] is P388. In words: Cytotoxic activity against murine lymphocytic leukemia P388 concentration of agent required to reduce cell viability by 90%. It is filed as functional. To be noted: Mus musculus. The method, boiled down:
as §1

In assay [16] the test system is LoVo. The experiment in a line: Cytotoxic activity against solid tumor, LoVo, (human colon adenocarcinoma) concentration of agent required to reduce cell viability by 50%. The assay is classed as functional, cell-based. The method, boiled down: as §1
Assay [17] concerns P388. In words: In vivo antitumor activity against Murine P388 Leukemia at 6.67 mg/kg dose;(Median survival time of treated mice)/(median survival time of controls) x100. The assay is classed as functional, Mus musculus. The essentials:
as §3

For assay [18], the system named is LoVo. The experiment in a line: Cytotoxic activity against solid tumor, LoVo, (human colon adenocarcinoma) concentration of agent required to reduce cell viability by 90%. The assay is classed as functional. The essentials:
as §1

The subject of assay [19] is HL-60. The experiment in a line: Cytotoxic activity against human promyelocytic leukemia HL-60 concentration of agent required to reduce cell viability by 50%. It is filed as functional, cell-based. The method, boiled down: as §1
For assay [20], the system named is P388. The experiment in a line: In vivo antitumor activity against Murine P388 Leukemia at 20 mg/kg dose;(Median survival time of treated mice)/(median survival time of controls) x100. It is filed as functional, Mus musculus. The essentials:
as §3

For assay [21], the system named is HL-60. Described as §4. It is filed as functional. The essentials: as §2
The test system of assay [22] is HL-60. In words: Relative cytotoxicity against Human promyelocytic Leukemia(HL-60) cells; Value is in range, activity expressed as IC90. It is filed as functional. The essentials:
as §2

Assay [23] has as its system CHO. In words: Cytotoxic activity against solid tumor, CHO (Chinese hamster ovaric carcinoma) Concentration of agent required to reduce cell viability by 90%; Not observed. The assay is classed as functional, cell-based. To be noted: Cricetulus griseus. The essentials:
as §1

In assay [24] the test system is HL-60. In words: Cytotoxic activity against Human promyelocytic Leukemia HL-60 Concentration of agent required to reduce cell viability by 50%. The assay is classed as functional, cell-based. The method, boiled down: as §1
For assay [25], the species on record is Homo sapiens. In words: Relative cytotoxicity against Human bone marrow samples; Value is in range, activity expressed as IC90. The assay is classed as functional. The method, boiled down: as §2
The species named for assay [26] is Homo sapiens. In words: Relative cytotoxicity against Human bone marrow samples; Value is in range, activity expressed as IC50. It is filed as functional. The essentials: as §2
In assay [27] the test system is LoVo. In words: Cytotoxic activity against solid tumor, LoVo, (human colon adenocarcinoma) Concentration of agent required to reduce cell viability by 90%. It is filed as functional. The method, boiled down: as §1
In assay [28] the test system is B16. In words: Cytotoxic activity against solid tumor, B16 (murine melanoma) Concentration of agent required to reduce cell viability by 50%. To be noted: Mus musculus. It is filed as functional, cell-based. The essentials: as §1
Assay [29] deals with LoVo. The experiment in a line: Cytotoxic activity against solid tumor, LoVo, (human colon adenocarcinoma) Concentration of agent required to reduce cell viability by 50%. The assay is classed as functional, cell-based. The essentials: as §1
Assay [30] concerns HL-60. The experiment in a line: Relative cytotoxicity against Human promyelocytic Leukemia(HL-60) cells; Value is in range, activity expressed as IC50. It is filed as functional, cell-based. The method, boiled down:
as §2

Assay [31] is described as follows: Ratio of antilog(mean log IC50 in bone marrow sample) and antolog(mean log IC90) in HL-60). The assay is classed as functional. The method, boiled down:
as §2

For assay [32], the system named is CHO. The experiment in a line: Cytotoxic activity against solid tumor, CHO (Chinese hamster ovaric carcinoma) Concentration of agent required to reduce cell viability by 50%. Particulars: Cricetulus griseus. It is filed as functional, cell-based. The essentials:
as §1

Assay [33] has as its system HL-60. In words: Cytotoxic activity against Human promyelocytic Leukemia HL-60 Concentration of agent required to reduce cell viability by 90%. It is filed as functional. The essentials:
as §1

Assay [34] concerns Lewis lung carcinoma cell line. The experiment in a line: Cytotoxic activity against solid tumor LLC(Lewis lung carcinoma), concentration of agent required to reduce cell viability by 90%; not observed. Particulars: Mus musculus. It is filed as functional, cell-based. The essentials: as §1
Assay [35] in a line: Ratio of antilog(mean log IC90 in bone marrow sample) and antolog(mean log IC90) in HL-60). It is filed as functional. The essentials: as §2
Assay [36] has as its system P388. In words: Cytotoxic activity against Murine Lymphocytic Leukemia P388 Concentration of agent required to reduce cell viability by 50%. Particulars: Mus musculus. The assay is classed as functional, cell-based. The essentials:
as §1

A short description of assay [37]: Ratio of antilog(mean log IC50 in bone marrow sample) and antolog(mean log IC50) in HL-60). It is filed as functional. The method, boiled down:
as §2

Assay [38] has as its system B16. In words: Cytotoxic activity against solid tumor, B16 (murine melanoma) Concentration of agent required to reduce cell viability by 90%; Not observed. It is filed as functional, cell-based. To be noted: Mus musculus. The essentials:
as §1

The subject of assay [39] is P388. In words: Cytotoxic activity Murine Lymphocytic Leukemia P388 Concentration of agent required to reduce cell viability by 90%. The assay is classed as functional. To be noted: Mus musculus. The method, boiled down: as §1

Molecules are shown by their SMILES. pIC50: −log10 of the molar value.

Consider three compounds from ChEMBL document CHEMBL1132240, “Design and synthesis of modified quinolones as antitumoral acridones” (J Med Chem, 1999).

As usually defined, the pIC50 is −log10 of the IC50, conventionally taken in molar units. A high value points to a small IC50. One may read the T/C as the result in the treated group divided by that in the control group, in per cent. As usually defined, the IC90 is the concentration at which the effect reaches the 90% level.

As to `CCN(CC)CCn1c2cc(Cl)c(N)cc2c(=O)c2c(O)cc(OC)cc21`, the pIC50 in assay [1] is 5.42; in assay [9], 5.73; in [11] it was 5.49; in [12] it was 5.96; in assay [13], 5.30; in assay [14], 5.80. Moreover, the pIC50 in [16] was 5.82; in assay [19], 5.38. The Ratio in assay [2] is listed as 1.2; in [8], 0.8; in assay [10], 4.1. In addition, the T/C is on record as 100% in assay [3], 83% in assay [17] and 97% in assay [20]. Further, the concentration for an effect of 90% (IC90) was determined as 8400 nM in assay [4]; 4000 nM in [5]; 5900 nM in assay [6]; 11000 nM in [7]; 14800 nM in assay [11]; 8000 nM in assay [15]. The values for the concentration for an effect of 90% (IC90) in assay [18] and in [21] were 6300 nM and 2930 nM, respectively.
Take `COc1cc([C@@H]2c3cc4c(cc3[C@@H](O[C@@H]3O[C@@H]5CO[C@@H](C)O[C@H]5[C@H](O)[C@H]3O)[C@H]3COC(=O)[C@H]23)OCO4)cc(OC)c1O` [ETOPOSIDE]: the negative logarithm of the IC50 (pIC50) in assay [1] was 6.62; in [9], 6.44; in [11], 6.00; in assay [12] it was 6.46; in [13], 5.96; in [14], 6.49. Moreover, the figures for the pIC50 in assay [16] and in assay [19] were 5.64 and 5.92, respectively. Moreover, the Ratio in [2] is given as 1.8; in [8], 0.9; in [10], 5.6. For the same compound, the IC90 in [4] amounted to 3100 nM; in assay [5] it was 1900 nM; in [6], 7700 nM; in assay [7] it was 4500 nM; in [11], 7020 nM; in assay [15] it was 630 nM. For the same compound, the figures for the concentration for an effect of 90% (IC90) in [18] and in [21] were 44000 nM and 730 nM, respectively.
Regarding `CCN(CC)CCn1c2cc(N3CCC(O)CC3)c(N)cc2c(=O)c2c(O)cc(O)cc21`, the 90% effect concentration (IC90) in assay [22] was 657 nM; in [23], “Not observed”; in assay [25] it was 672 nM; in [27], above 32000 nM; in assay [33], 3600 nM; in [34] it was “Not observed”. For the same compound, the IC90 result in assay [38] was “Not observed”; in [39], 1600 nM. Besides, the negative logarithm of the IC50 (pIC50) in assay [24] was 5.66; in [26], 6.77; in assay [28] it was 5.77; in assay [29] it was below 4.49; in [30] it was 6.29; in [13], 5.06. In addition, the negative logarithm of the IC50 (pIC50) is 4.64 in assay [32] and 6.21 in [36]. For the same compound, the figures for the Ratio in assay [31], in assay [35] and in assay [37] were 0.3, 1.1 and 0.4, respectively.
